# Assay results collected from several papers.
# Compare with care: the assays were run in different laboratories.
# Target: Dual specificity testis-specific protein kinase 1 (TESK1, Homo sapiens, UniProt Q15569)
Compound,test,setting,quantity,result
Cc1ccc(C(=O)Nc2ccc(CN3CCN(C)CC3)c(C(F)(F)F)c2)cc1C#Cc1cnc2cccnn12,"enzyme activity, inhibitor",23.5 nM,remaining activity,100%
Nc1ncnc2occ(-c3ccc(NC(=O)Nc4cc(C(F)(F)F)ccc4F)cc3)c12,"cell-free assay, inhibitor",20 µM,remaining signal,7.4%
Cc1sc(C(=O)NC2COC2)cc1-n1cc(NC(=O)Nc2c(F)cccc2Cl)cn1,"enzyme activity, inhibitor",10 µM,remaining activity,88%
CC(C)(O)[C@H]1CC[C@H](Nc2ccc3ncc(-c4cccc(C(F)(F)F)c4)n3n2)CC1,"enzyme activity, inhibitor",1 µM,remaining activity,83.5%
O=C(Nc1cnn(-c2csc(C(=O)NC3COC3)c2)c1)Nc1ccccc1Cl,"enzyme activity, inhibitor",5 µM,remaining activity,100%
c1ccc(N2CCN(Cc3nc4ccccc4[nH]3)CC2)nc1,"binding, competition with immobilised ligand",1 µM,remaining binding,97%
COc1cc(/C=C/C(=O)CC(=O)/C=C/c2ccc(O)c(OC)c2)ccc1O,"enzyme activity, inhibitor",1 µM,activity vs control,101%
O=C1CCc2cc(Nc3cc(OC4CCOCC4)c([N+](=O)[O-])cc3Cl)ccc2N1,"cell-free assay, competition with immobilised ligand",1 µM,remaining binding,92%
COc1cc(Nc2cnc(C#N)c(O[C@H](C)CN(C)C)n2)ncc1-c1cnn(C)c1,"enzyme activity, inhibitor, radiometric",1 µM,remaining activity,110%
